Experimental data from ChEMBL document CHEMBL1154616, “Synthesis and antitumor activity studies of some new fused 1,2,4-triazole derivatives carrying 2,4-dichloro-5-fluorophenyl moiety” (Eur J Med Chem, 2009).

Tests used:
Type in all cases: functional
NCI-H460 [1] = experiment: Anticancer activity against human NCI-H460 cells assessed as cell growth at 100 uM after 48 hrs by sulforhodamine B assay relative to control; conditions: NCI-H460, 48 h, read-out: Activity
Method in brief: (§1)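 Three-cell-line prescreen (NCI-H460 lung, MCF7 breast, SF 268 CNS), each preincubated on microtiter plates. The agent is added at a single concentration and cultures are incubated 48 h. Growth is read by sulphorhodamine B protein staining and reported as percent growth of treated versus untreated control cells; negative values indicate cell kill.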

MCF7 [2] = experiment: Anticancer activity against human MCF7 cells assessed as cell growth at 100 uM after 48 hrs by sulforhodamine B assay relative to control; conditions: MCF7, 48 h, read-out: Activity; method in brief: as §1
SF-268 [3] = experiment: Anticancer activity against human SF268 cells assessed as cell growth at 100 uM after 48 hrs by sulforhodamine B assay relative to control; conditions: SF-268, 48 h, read-out: Activity; method in brief: as §1
CCRF-CEM = experiment: Anticancer activity against human CCRF-CEM cells after 48 hrs by sulforhodamine B assay
Method in brief: (§2)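 Full 60-cell-line panel, compounds tested over a five-log dose range. Cells are preincubated on microtiter plates, the agent is added, and cultures run 48 h. The end point is sulphorhodamine B protein staining. GI50 is taken as the concentration giving 50% growth inhibition relative to untreated control cells.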

HL-60(TB) = experiment: Anticancer activity against human HL-60(TB) cells after 48 hrs by sulforhodamine B assay; conditions: HL-60, 48 h
Method in brief: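 Run within the full 60-cell-line panel across a five-log dose range. GI50 was taken as the concentration causing 50% growth inhibition relative to untreated control cells.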

K562 = experiment: Anticancer activity against human K562 cells after 48 hrs by sulforhodamine B assay; conditions: K562, 48 h; method in brief: as §2
MOLT-4 = experiment: Anticancer activity against human MOLT4 cells after 48 hrs by sulforhodamine B assay; conditions: MOLT-4, 48 h; method in brief: as §2
[4] = Anticancer activity against human […] cells after 48 hrs by sulforhodamine B assay; method in brief: as §2
SR = experiment: Anticancer activity against human SR cells after 48 hrs by sulforhodamine B assay
Method in brief: (§3)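 Cells from the 60-line full panel are preincubated on microtiter plates, then treated across a five-log dose range for 48 h. Growth is read with the protein-binding dye sulforhodamine B. GI50 is the concentration giving 50% growth inhibition relative to untreated control cells.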

A549 = experiment: Anticancer activity against human A549 cells after 48 hrs by sulforhodamine B assay; conditions: A549, 48 h; method in brief: as §2
EKVX = experiment: Anticancer activity against human EKVX cells after 48 hrs by sulforhodamine B assay; method in brief: as §2
HOP-92 = experiment: Anticancer activity against human HOP92 cells after 48 hrs by sulforhodamine B assay; conditions: HOP-92, 48 h; method in brief: as §2
NCI-H226 = experiment: Anticancer activity against human NCI-H226 cells after 48 hrs by sulforhodamine B assay; conditions: NCI-H226, 48 h; method in brief: as §2
NCI-H23 = experiment: Anticancer activity against human NCI-H23 cells after 48 hrs by sulforhodamine B assay; conditions: NCI-H23, 48 h; method in brief: as §2
NCI-H322M = experiment: Anticancer activity against human NCI-H322M cells after 48 hrs by sulforhodamine B assay; method in brief: as §2
NCI-H460 [5] = experiment: Anticancer activity against human NCI-H460 cells after 48 hrs by sulforhodamine B assay; conditions: NCI-H460, 48 h; method in brief: as §2
NCI-H522 = experiment: Anticancer activity against human NCI-H522 cells after 48 hrs by sulforhodamine B assay; conditions: NCI-H522, 48 h; method in brief: as §2
COLO 205 = experiment: Anticancer activity against human COLO205 cells after 48 hrs by sulforhodamine B assay; conditions: COLO 205, 48 h; method in brief: as §2
HCC 2998 = experiment: Anticancer activity against human HCC2998 cells after 48 hrs by sulforhodamine B assay; conditions: HCC 2998, 48 h; method in brief: as §2
HCT-15 = experiment: Anticancer activity against human HCT15 cells after 48 hrs by sulforhodamine B assay; conditions: HCT-15, 48 h; method in brief: as §2
HT-29 = experiment: Anticancer activity against human HT-29 cells after 48 hrs by sulforhodamine B assay; conditions: HT-29, 48 h; method in brief: as §2
KM12 = experiment: Anticancer activity against human KM12 cells after 48 hrs by sulforhodamine B assay; conditions: KM12, 48 h; method in brief: as §2
SW-620 = experiment: Anticancer activity against human SW620 cells after 48 hrs by sulforhodamine B assay; conditions: SW-620, 48 h; method in brief: as §3
SF-268 [6] = experiment: Anticancer activity against human SF268 cells after 48 hrs by sulforhodamine B assay; conditions: SF-268, 48 h; method in brief: as §2
SF-295 = experiment: Anticancer activity against human SF295 cells after 48 hrs by sulforhodamine B assay; conditions: SF-295, 48 h; method in brief: as §2
SF-539 = experiment: Anticancer activity against human SF539 cells after 48 hrs by sulforhodamine B assay; conditions: SF-539, 48 h; method in brief: as §2
SNB-19 = experiment: Anticancer activity against human SNB19 cells after 48 hrs by sulforhodamine B assay; conditions: SNB-19, 48 h; method in brief: as §2
SNB-75 = experiment: Anticancer activity against human SNB75 cells after 48 hrs by sulforhodamine B assay; conditions: SNB-75, 48 h; method in brief: as §3
U-251 = experiment: Anticancer activity against human U251 cells after 48 hrs by sulforhodamine B assay; conditions: U-251, 48 h; method in brief: as §3
LOX IMVI = experiment: Anticancer activity against human LOXIMVI cells after 48 hrs by sulforhodamine B assay; method in brief: as §2
Malme-3M = experiment: Anticancer activity against human MALME-3M cells after 48 hrs by sulforhodamine B assay; method in brief: as §2
SK-MEL-28 = experiment: Anticancer activity against human SK-MEL-28 cells after 48 hrs by sulforhodamine B assay; conditions: SK-MEL-28, 48 h; method in brief: as §2
UACC-62 = experiment: Anticancer activity against human UACC62 cells after 48 hrs by sulforhodamine B assay; conditions: UACC-62, 48 h; method in brief: as §3
UACC-257 = experiment: Anticancer activity against human UACC257 cells after 48 hrs by sulforhodamine B assay; conditions: UACC-257, 48 h; method in brief: as §3
IGROV-1 = experiment: Anticancer activity against human IGROV1 cells after 48 hrs by sulforhodamine B assay; conditions: IGROV-1, 48 h; method in brief: as §2
OVCAR-3 = experiment: Anticancer activity against human OVCAR-3 cells after 48 hrs by sulforhodamine B assay; conditions: OVCAR-3, 48 h; method in brief: as §2
OVCAR-4 = experiment: Anticancer activity against human OVCAR4 cells after 48 hrs by sulforhodamine B assay; conditions: OVCAR-4, 48 h; method in brief: as §2
OVCAR-5 = experiment: Anticancer activity against human OVCAR5 cells after 48 hrs by sulforhodamine B assay; conditions: OVCAR-5, 48 h; method in brief: as §2
OVCAR-8 = experiment: Anticancer activity against human OVCAR8 cells after 48 hrs by sulforhodamine B assay; conditions: OVCAR-8, 48 h; method in brief: as §2
SK-OV-3 = experiment: Anticancer activity against human SKOV3 cells after 48 hrs by sulforhodamine B assay; conditions: SK-OV-3, 48 h; method in brief: as §2
ACHN = experiment: Anticancer activity against human ACHN cells after 48 hrs by sulforhodamine B assay; method in brief: as §2
CAKI-1 = experiment: Anticancer activity against human Caki1 cells after 48 hrs by sulforhodamine B assay; conditions: CAKI-1, 48 h; method in brief: as §2
RXF 393 = experiment: Anticancer activity against human RXF393 cells after 48 hrs by sulforhodamine B assay; conditions: RXF 393, 48 h; method in brief: as §2
SN12C = experiment: Anticancer activity against human SN12C cells after 48 hrs by sulforhodamine B assay; method in brief: as §2
TK-10 = experiment: Anticancer activity against human TK10 cells after 48 hrs by sulforhodamine B assay; conditions: TK-10, 48 h; method in brief: as §3
UO-31 = experiment: Anticancer activity against human UO31 cells after 48 hrs by sulforhodamine B assay; conditions: UO-31, 48 h; method in brief: as §3
PC-3 = experiment: Anticancer activity against human PC3 cells after 48 hrs by sulforhodamine B assay; conditions: PC-3, 48 h; method in brief: as §2
DU-145 = experiment: Anticancer activity against human DU145 cells after 48 hrs by sulforhodamine B assay; conditions: DU-145, 48 h; method in brief: as §2
MCF7 [7] = experiment: Anticancer activity against human MCF7 cells after 48 hrs by sulforhodamine B assay; conditions: MCF7, 48 h; method in brief: as §2
NCI/ADR-RES = experiment: Anticancer activity against human NCI/ADR-RES cells after 48 hrs by sulforhodamine B assay; method in brief: as §2
MDA-MB-231 = experiment: Anticancer activity against human MDA-MB-231 cells after 48 hrs by sulforhodamine B assay; conditions: MDA-MB-231, 48 h; method in brief: as §2
[8] = Anticancer activity against human Hs 578T cells after 48 hrs by sulforhodamine B assay; method in brief: as §2
MDA-MB-435 = experiment: Anticancer activity against human MDA-MB-435 cells after 48 hrs by sulforhodamine B assay; conditions: MDA-MB-435, 48 h; method in brief: as §2
T47D = experiment: Anticancer activity against human T47D cells after 48 hrs by sulforhodamine B assay; method in brief: as §3

Question: Which results are given for `Fc1cc(C2=Nn3c(nnc3-c3cc(F)c(Cl)cc3Cl)SC2)c(Cl)cc1Cl`?
Answer: growth at 100 µM (NCI-H460 [1]): 6%; growth at 100 µM (MCF7 [2]): 44%; growth at 100 µM (SF-268 [3]): 26%; GI50 (CCRF-CEM): 22 µM; GI50 (HL-60(TB)): 80.4 µM; GI50 (K562): 17.8 µM; GI50 (MOLT-4): 16.9 µM; GI50 [4]: 6 µM; GI50 (SR): 25.4 µM; GI50 (A549): 23.7 µM; GI50 (EKVX): 24.6 µM; GI50 (HOP-92): 11.3 µM; GI50 (NCI-H226): 14.9 µM; GI50 (NCI-H23): 21.8 µM; GI50 (NCI-H322M): 29.1 µM; GI50 (NCI-H460 [5]): 17.6 µM; GI50 (NCI-H522): 24.2 µM; GI50 (COLO 205): 19 µM; GI50 (HCC 2998): 31.6 µM; GI50 (HCT-15): 20.2 µM; GI50 (HT-29): 20.1 µM; GI50 (KM12): 28.5 µM; GI50 (SW-620): 22.6 µM; GI50 (SF-268 [6]): 18.5 µM; GI50 (SF-295): 20.3 µM; GI50 (SF-539): 18.9 µM; GI50 (SNB-19): 22.7 µM; GI50 (SNB-75): 26.2 µM; GI50 (U-251): 20.4 µM; GI50 (LOX IMVI): 21.6 µM; GI50 (Malme-3M): 28.4 µM; GI50 (SK-MEL-28): 21.5 µM; GI50 (UACC-62): 13.3 µM; GI50 (UACC-257): 30.2 µM; GI50 (IGROV-1): 29.8 µM; GI50 (OVCAR-3): 11.5 µM; GI50 (OVCAR-4): 34.5 µM; GI50 (OVCAR-5): 56.8 µM; GI50 (OVCAR-8): 26 µM; GI50 (SK-OV-3): 29.2 µM; GI50 (ACHN): 26.6 µM; GI50 (CAKI-1): 20.6 µM; GI50 (RXF 393): 23.2 µM; GI50 (SN12C): 18.4 µM; GI50 (TK-10): 37.4 µM; GI50 (UO-31): 31.3 µM; GI50 (PC-3): 16.9 µM; GI50 (DU-145): 36.6 µM; GI50 (MCF7 [7]): 16.8 µM; GI50 (NCI/ADR-RES): 27.4 µM; GI50 (MDA-MB-231): 13.4 µM; GI50 [8]: 21.9 µM; GI50 (MDA-MB-435): 27.8 µM; GI50 (T47D): 4.93 µM
